Screening data: PubChem BioAssay, several laboratories
Compounds with a hit are over-represented: about 3.3% of the library has one in this group of screens.
GAA850 FXN act: frataxin GAA850 promoter activation. HEK293 lucGAA850 FXN promoter luciferase reporter, 24 h; percent of 10 µM SAHA response. activation, % at 6 µM. 360,000 compounds, 0.56% hits. AID 540364;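 active means activation above the average of all compounds screened plus 3 SD, cutoff fixed separately per campaign, cut at about 7.5% in these data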
AHR act: activates the human aryl hydrocarbon receptor; AHR-responsive luciferase reporter cells, luminescence; activation, % at 5 µM; 320,000 compounds, 2.5% hits; AID 2796; in the data active means activation above about 47%
STAT3 activator: increases IL-6 driven STAT3 reporter signal; activation (% of control), % at 5.6 µM; U3A cells, IL-6 STAT3-luciferase reporter, luminescence; 100% = signal with IL-6 EC80 alone; 190,000 compounds, 0.91% hits;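 active means activation above the screen-wide mean of compound activation plus 3 SD, cut at about 130% in these data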
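Test system: STAT3-luciferase reporter U3A cells; Detection: reporter luminescence signal; Times: 1 h compound pre-exposure, 6 h IL-6 stimulation, 37 °C; Benchmarks: IL-6-only high control; Also added: IL-6 stimulus at 33 ng/mL final.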
ABCB6 inh MLPCN: human ABCB6 transporter inhibition; K562-ABCB6 porphyrin accumulation, flow cytometry, 1 h; hits give low values; AID 602162; Q9NP58; 360,000 compounds, 0.19% hits; fluorescence ratio to DMSO, % at 10 µM;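 active means fluorescence ratio to DMSO below 75%, the collection mean minus 3 SD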;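 further: signal is porphyrin accumulated inside mitochondria; lower ratio means ABCB6 inhibition with less porphyrin fluorescence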
Target sequence (Q9NP58 whole entry, looked up): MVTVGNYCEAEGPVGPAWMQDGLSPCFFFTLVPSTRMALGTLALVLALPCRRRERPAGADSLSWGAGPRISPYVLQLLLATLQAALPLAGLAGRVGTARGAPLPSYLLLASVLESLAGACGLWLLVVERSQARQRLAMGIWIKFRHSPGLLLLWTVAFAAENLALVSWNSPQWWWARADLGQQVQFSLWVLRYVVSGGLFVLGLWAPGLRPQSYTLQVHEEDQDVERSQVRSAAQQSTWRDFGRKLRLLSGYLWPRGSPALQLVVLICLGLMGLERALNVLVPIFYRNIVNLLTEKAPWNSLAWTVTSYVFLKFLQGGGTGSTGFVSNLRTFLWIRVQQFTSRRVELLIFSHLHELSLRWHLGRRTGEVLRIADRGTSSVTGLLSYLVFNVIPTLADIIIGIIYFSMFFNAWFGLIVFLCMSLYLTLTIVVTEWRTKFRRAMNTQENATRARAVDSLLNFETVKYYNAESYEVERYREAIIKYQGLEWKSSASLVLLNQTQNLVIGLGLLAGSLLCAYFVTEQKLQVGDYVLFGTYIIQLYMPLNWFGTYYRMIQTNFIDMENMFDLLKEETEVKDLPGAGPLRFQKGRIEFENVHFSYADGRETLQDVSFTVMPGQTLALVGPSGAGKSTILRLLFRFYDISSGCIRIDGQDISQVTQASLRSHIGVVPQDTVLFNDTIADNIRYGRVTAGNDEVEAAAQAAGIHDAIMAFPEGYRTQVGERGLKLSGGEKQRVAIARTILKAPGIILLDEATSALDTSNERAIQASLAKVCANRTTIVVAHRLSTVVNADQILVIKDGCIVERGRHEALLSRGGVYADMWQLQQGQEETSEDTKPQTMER
Each line names hits and unclear results; the compound was inactive in the other large screens.

Cc1nc(N)sc1N=Nc1ccc(Br)cc1	AHR act 146
CC1=NN(C(N)=S)C(=O)C1N=Nc1cccc(C)c1 (stereo not drawn)	AHR act 64 (no result: STAT3 activator)
COc1cc(OC)cc(C(=O)Nc2nc3ccc(S(C)(=O)=O)cc3s2)c1	AHR act 49.0
Cc1ccnc(Nc2nc(-c3ccc(O)cc3)cs2)c1	none (no result: STAT3 activator)
c1ccc(-[n+]2nc(Nc3cccc4ccccc34)sc2-c2c3ccccc3cc3ccccc23)cc1	AHR act 62.3 (no result: STAT3 activator)
Cc1ccc(N2C(=O)c3ccccc3C2C(=O)c2ccc(O)cc2O)cc1 (stereo not drawn)	AHR act 59
CCC(C)(C)C1CCC(=NNc2nc3ccccc3[nH]2)CC1 (stereo not drawn)	AHR act 49.6
Cc1cc2ccccc2nc1SCC(=O)N1CCCC1	none
N#C/C(=C(/O)CSc1ccccn1)c1nc2ccccc2s1	AHR act 51
O=[N+]([O-])c1ccc(Nc2nc(N/N=C/c3cccc(F)c3)nc(N3CCCC3)n2)cc1	AHR act 145
COc1ccc(-c2noc(CN3CCOCC3)n2)cc1OC	none
Cc1ccc(-c2nc(C#N)c(NCC3CCCO3)o2)cc1 (stereo not drawn)	AHR act 62.9
Cn1c(CNc2ccccc2)nc2ccccc21	AHR act 64.8
Cc1cc(Cl)c2cc3ccccc3cc2n1	AHR act 52 (no result: STAT3 activator)
Cc1ccc(-c2cc(-c3ccccc3)nc(NN)n2)cc1	AHR act 66.4 (no result: STAT3 activator)
Cc1cccnc1C(c1ccc(F)cc1)N(C)C(=O)C1CCN(CCCOc2ccc(F)cc2)CC1 (stereo not drawn)	none (no result: AHR act, STAT3 activator)
COc1ccccc1-c1nnc(SCC(=O)N2CCCC2)o1	none (no result: STAT3 activator)
Cc1ccccc1-c1nc(-c2ccc(NC(=O)c3cccs3)cc2)no1	AHR act 57
Cc1cc(C(=O)N/N=C/c2cc(Br)ccc2OC(=O)c2ccc(Br)cc2)n[nH]1	AHR act 50 (no result: GAA850 FXN act, ABCB6 inh MLPCN)
COc1ccc2nc(SCC(=O)N3CCN(c4ccc(F)cc4)CC3)c(C#N)cc2c1	none
COC(=O)c1sccc1-c1ccc(/C=N/OC(=O)c2ccccc2)o1	ABCB6 inh MLPCN 54
CC(=O)Oc1ccc(C(=O)Nc2ccc(C3(C#N)CCCC3)cc2)cc1	AHR act 60 (no result: STAT3 activator)
COc1cccc(-c2ccc3c(c2)O[C@@H](CN(C)C(=O)C2CCOCC2)[C@H](C)CN([C@H](C)CO)S3(=O)=O)c1	none (no result: AHR act, STAT3 activator)
COc1ccc(NC(=O)c2noc3c2CCC3)cc1	none
Cn1c(N)c(C(=O)COC(=O)[C@H](Cc2ccccc2)N2C(=O)c3ccccc3C2=O)c(=O)n(C)c1=O	AHR act 57.6
Cc1ccc(-n2c(SCc3ccc(C(=O)O)cc3)nnc2-c2ccncc2)cc1	none (no result: STAT3 activator)
O=C(Nc1ccc2c(c1)OCO2)Nc1ccc(Cl)cc1Cl	none
COc1ccc(C(=O)C2CCCN(C(=O)c3cccnc3OC)C2)cc1F (stereo not drawn)	none
COc1ccccc1CC(=O)Nc1ccc(S(=O)(=O)N(C)C2CCN(C)CC2)cc1	none (no result: STAT3 activator)
Cc1ccc(-c2cc(C(=O)O)c3ccccc3n2)c(C)c1	none (no result: STAT3 activator)
CCNS(=O)(=O)c1ccc(C(=O)OCc2cc(=O)oc3cc(OC)ccc23)cc1	none (no result: STAT3 activator)
O=c1[nH]c(=S)[nH]c(O)c1N=Nc1ccc(-c2ccccc2)cc1[N+](=O)[O-]	none (no result: GAA850 FXN act, AHR act, ABCB6 inh MLPCN)
Cc1ccc(N=Nc2[nH]c3ccccc3c2O)cc1	AHR act 77.1, STAT3 activator 170.9
Cc1cc2nc(-c3ccc(SCc4ccccn4)nc3)[nH]c2cc1C	AHR act 48.5
C=CCc1c(C)nc(C)nc1N/N=C/c1ccc([N+](=O)[O-])cc1	AHR act 78.4
COc1ccccc1-c1cc(C(F)(F)F)nc(S(=O)(=O)CCCC(=O)O)n1	none
Cc1sc2nc(CSCC(=O)Nc3ccccc3C#N)[nH]c(=O)c2c1C	AHR act 70.1
CC(C)c1ccccc1NC(=O)Nc1ccc2c(c1)OCO2	AHR act 55.5 (no result: STAT3 activator)
O=C1CCN(Cc2ccccc2)C=C1c1ccc(Cl)cc1	none (no result: STAT3 activator)
c1ccc2c(Nc3ccc(N4CCOCC4)cc3)nc(N3CCOCC3)nc2c1	AHR act 72 (no result: STAT3 activator)
Cc1cc(C(=O)COc2cc(F)ccc2[N+](=O)[O-])c(C)n1C1CC1	AHR act 76.5
CCNC(=O)c1ccccc1-c1nc(-c2ccccc2OC)no1	none (no result: STAT3 activator)
FC(F)(F)c1cccc(-n2c(Cn3nnc4ccccc43)n[nH]c2=S)c1	none (no result: STAT3 activator)
CCN(CC(=O)Nc1cccc(OC)c1)C(=O)C1CC(=O)N(Cc2ccccc2Cl)C1 (stereo not drawn)	none (no result: AHR act, STAT3 activator)
CC(C)c1ccc(C2=C(O)c3ccccc3C(=O)C2=O)cc1	AHR act 54.2
COc1ccc2c3n(nc2c1)CCN=C3c1cc(Cl)c(N)c(Cl)c1	AHR act 61.3 (no result: STAT3 activator)
Cc1ccc(/C(N)=N/OC(=O)c2cccs2)cc1	none
Cc1nc2nc(-c3cccs3)[nH]c2cc1Br	AHR act 58 (no result: STAT3 activator)
COc1ccccc1NC(=O)C1Cc2ccccc2CN1C(=O)c1ccco1 (stereo not drawn)	none (no result: STAT3 activator)
Cc1nc2sc(-c3ccccc3)cc2c(=O)[nH]1	none
O=C(Nc1ccc2c(c1)OCO2)c1c[nH]c(=O)n(-c2ccc(F)cc2)c1=O	AHR act 55.1 (no result: STAT3 activator)
O=S(=O)(Nc1ncccn1)c1ccc(NC(=S)Nc2cccc(Cl)c2)cc1	none (no result: GAA850 FXN act, STAT3 activator, ABCB6 inh MLPCN)
COCCNC(=O)COC(=O)c1cc(-c2ccc(OC)cc2)nc2ccccc12	none
N/C(=N\OC(=O)c1ccccc1Cl)c1ccncc1	AHR act 59
CC(=O)N(/N=C/c1cccc(C)c1)c1nc(-c2ccc(Br)cc2)cs1	AHR act 78.3
COc1cc(-c2nc3ccc(C)cn3c2NCc2ccccc2)ccc1-c1cccc(Cl)c1	AHR act 73 (no result: STAT3 activator)
Cc1nc2ccccc2n1/N=C/c1ccc([N+](=O)[O-])s1	AHR act 52
O=C(Nc1cc(N2CCOCC2)ncn1)NC1(C(F)(F)F)Oc2ccccc2O1	none
O=[N+]([O-])c1ccc(/C=N/n2c(CO)nc3ccccc32)s1	none
Cc1cc(C)cc(NC(=O)CSc2ncc(S(=O)(=O)c3ccccc3)c(=O)[nH]2)c1	none (no result: GAA850 FXN act, ABCB6 inh MLPCN)
CCCc1c(C(=O)NNc2ccccc2OC)cnn1-c1ccccc1	none (no result: STAT3 activator)
Fc1ccc(-[n+]2nc(Nc3ccccc3)sc2-c2c3ccccc3cc3ccccc23)cc1	none (no result: STAT3 activator)
O=C(Nc1nc2ccc(Cl)cc2s1)C1CCCO1 (stereo not drawn)	none
CSc1ccc(Cl)c(C(=O)OCC(=O)N2CCN(C(=O)c3ccco3)CC2)c1	none (no result: STAT3 activator)
COc1ccc(C(=O)/C=C/c2ccccc2C(F)(F)F)cc1	none
N/C(=N\OC(=O)c1cccc(Cl)c1)c1cccnc1	AHR act 75
Cn1cc(/C=C2\SC(=O)NC2=S)c2ccccc21	AHR act 47
Clc1ccccc1CSc1cc2c(nn1)-c1ccccc1CC2	AHR act 72.4
C/C(=N\NC(=O)c1ccoc1C)c1ccc(Cl)s1	none (no result: STAT3 activator)
Cc1ccc(Nc2nc3ccccc3n3nnnc23)cc1	AHR act 52
COCCn1nnnc1CN(Cc1ccco1)Cc1cc2cc3c(cc2[nH]c1=O)OCO3	AHR act 72
Cc1ccsc1/C=N/Nc1nc(Cl)c(Cl)cc1Cl	AHR act 63.0
C/C(=N\N=C(N)N)c1ccc(C)c(C)c1	AHR act 59.4 (no result: STAT3 activator)
COc1cccc(/C=N/Nc2nc(Nc3ccc([N+](=O)[O-])cc3)nc(N3CCCC3)n2)c1O	AHR act 47
